Experimental data as given in ChEMBL document CHEMBL5370602, “Structure-Based Design of a Lead Compound Derived from Natural Schweinfurthins with Antitumor Properties That Target Oxysterol-Binding Protein” (J Med Chem, 2023).
Calls of active or inactive are those of the source. No cut-off for these calls is given here.

Assays:
U-87 MG [1] = experiment: Antiproliferative activity against human U-87 MG cells assessed as inhibition of cell proliferation incubated for 72 hrs by CellTiter-Glo luminescent assay; assay type: functional, cell-based, U-87MG ATCC
In short: (§1)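 A549 in RPMI 1640 and U-87MG in DMEM, each with 10% FCS and 1% glutamine, at 37 °C and 5% CO₂. Cells seeded at 3000/well, dosed the next day, treated 72 h. Viability read by CellTiter-Glo luminescence with DMSO-treated cells set to 100%. IC50 taken from survival curves over three independent experiments.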

A549 = experiment: Antiproliferative activity against human A549 cells assessed as inhibition of cell proliferation incubated for 72 hrs by CellTiter-Glo luminescent assay; assay type: functional, cell-based; settings: A549, 72 h; in short: as §1
[2] = target: T1, Oxysterol-binding protein 1 (Homo sapiens, UniProt P22059); experiment: Inhibition of human C-terminal 6-His tagged OSBP ORD domain (401 to 807 residues) expressed in baculovirus-infected Sf9 cells assessed as reduction in DHE transfer from liposome (Le mimicking ER) to liposome (Lg mimicking golgi) with compound by FRET assay
T1 sequence (P22059 whole entry): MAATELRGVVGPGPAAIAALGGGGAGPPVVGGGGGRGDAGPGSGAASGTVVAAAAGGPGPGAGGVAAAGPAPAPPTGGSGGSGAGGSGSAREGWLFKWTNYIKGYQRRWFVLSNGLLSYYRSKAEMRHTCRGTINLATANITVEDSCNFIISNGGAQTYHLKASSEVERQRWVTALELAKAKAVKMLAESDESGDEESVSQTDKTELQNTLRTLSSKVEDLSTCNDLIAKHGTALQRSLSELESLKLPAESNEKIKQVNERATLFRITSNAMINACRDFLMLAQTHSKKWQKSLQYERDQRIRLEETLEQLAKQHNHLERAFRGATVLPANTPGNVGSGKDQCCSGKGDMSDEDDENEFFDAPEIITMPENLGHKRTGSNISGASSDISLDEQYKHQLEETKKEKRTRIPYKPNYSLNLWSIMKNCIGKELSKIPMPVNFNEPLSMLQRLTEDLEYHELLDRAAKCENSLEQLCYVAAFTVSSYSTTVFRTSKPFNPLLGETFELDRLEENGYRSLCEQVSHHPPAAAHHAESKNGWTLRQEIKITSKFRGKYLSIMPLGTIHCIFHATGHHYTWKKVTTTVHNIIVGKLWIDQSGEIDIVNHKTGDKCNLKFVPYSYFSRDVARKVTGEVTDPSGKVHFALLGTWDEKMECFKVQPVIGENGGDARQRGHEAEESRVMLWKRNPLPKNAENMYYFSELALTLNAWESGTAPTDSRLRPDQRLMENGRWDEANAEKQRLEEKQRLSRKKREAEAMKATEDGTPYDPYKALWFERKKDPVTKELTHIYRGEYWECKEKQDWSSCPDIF
In short: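 Purified human OSBP ORD (401-807, C-terminal 6×His) from baculovirus-infected Sf9 cells, used in a DHE sterol transfer fluorescence assay. Signal corrected for compound fluorescence. Kinetics fitted linearly or by ΔF = ΔFmax(1 − e^−kt) to give apparent k, which was plotted against compound concentration. Ki from a quadratic (tight binders) or hyperbolic equation, three independent experiments.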

[3] = Metabolic stability in mouse liver microsomes assessed as intrinsic clearance at 2.5 uM and measured upto 45 mins in presence of NADPH by LC-MS/MS analysis; assay type: ADME, Microsome; settings: read-out: CLH
[4] = Metabolic stability in mouse liver microsomes assessed as compound remaining at 2.5 uM and measured after 45 mins in absence of NADPH by LC-MS/MS analysis; assay type: ADME, Microsome; settings: read-out: Stability
[5] = Metabolic stability in mouse plasma assessed as compound remaining at 5 uM and measured after 120 mins by UPLC-MS/MS analysis; assay type: ADME, cell-free; settings: read-out: Stability
In short: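 Male mouse plasma at 37 °C with compound added from a 5 µM solution […]. Sampled at 0, 15, 30, 45, 60 and 120 min, quenched with acetonitrile and read by LC-MS/MS (MRM) in duplicate. Procaine positive control. Remaining % and t1/2 derived from MRM area relative to t = 0.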

[6] = Metabolic stability in mouse liver microsomes assessed as compound remaining at 2.5 uM and measured after 45 mins in presence of NADPH by LC-MS/MS analysis; assay type: ADME, Microsome; settings: read-out: Stability
[7] = target: T2, Oxysterol-binding protein 1 (Homo sapiens) (UniProt P22059); experiment: Inhibition of human OSBP in human hTERT-RPE1 cells co-transfected with GFP-P4MSidM and TagBFP-betaGalT1 assessed as increase in PI4P at TGN by measuring GFP-P4M fluorescence and measured after 50 mins by immunofluorescence analysis; assay type: cell-based
T2 sequence (whole entry): T1 sequence (P22059 whole entry)
In short: (§2)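 hTERT-RPE-1 cells electroporated with GFP-P4M^SidM (PI4P probe) and TagBFP-βGalT1, plated 18-24 h. Timelapse confocal imaging at 37 °C after compound addition, with P4M-GFP intensity at the TGN tracked over time and compared before and 50 min after addition. Mean of 4 to 6 independent experiments ± SEM.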

U-87 MG [8] = experiment: Induction of autophagy in human U-87 MG cells assessed as decrease in LC3I expression at 0.05 to 1 uM incubated for 48 hrs by Western blot analysis; assay type: functional, cell-based; settings: U-87MG ATCC
In short: (§3)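 U-87 MG cells cultured two days, then exposed 48 h to increasing doses. Lysed in RIPA with protease inhibitors; 5 µg protein run on 4-20% SDS gels and transferred to PVDF. Probed for phospho/total AKT, S6, S6K, P62 and LC3, detected by ECL. Band intensities normalized to β-actin.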

[9] = target: T2, Oxysterol-binding protein 1 (Homo sapiens); experiment: Inhibition of human OSBP in human hTERT-RPE1 cells co-transfected with GFP-P4MSidM and TagBFP-betaGalT1 assessed as half life for inhibition of PI4P transfer by OBSP by immunofluorescence analysis; assay type: cell-based; in short: as §2
mTORC2 (Homo sapiens) = mTORC2 (Homo sapiens) (UniProt P42345+Q6R327+Q9BVC4+Q9BPZ7); experiment: Inhibition of mTORC2 signalling in human U-87 MG cells assessed as decrease in AKT phosphorylation at S473 residue at 0.05 to 1 uM incubated for 48 hrs by Western blot analysis; assay type: cell-based; in short: as §3
U-87 MG [10] = experiment: Induction of autophagy in human U-87 MG cells assessed as increase in LC3II expression at 0.05 to 1 uM incubated for 48 hrs by Western blot analysis; assay type: functional, cell-based; settings: U-87MG ATCC; in short: as §3
mTORC1 (Homo sapiens) [11] = target: T3, mTORC1 (Homo sapiens) (UniProt P42345+Q8N122+Q9BVC4); experiment: Inhibition of mTORC1 signalling in human U-87 MG cells assessed as decrease in S6 phosphorylation at S240/244 residue at 0.05 to 1 uM incubated for 48 hrs by Western blot analysis; assay type: cell-based; in short: as §3
mTORC1 (Homo sapiens) [12] = target: T3, mTORC1 (Homo sapiens); experiment: Inhibition of mTORC1 signalling in human U-87 MG cells assessed as decrease in S6K phosphorylation at T389 residue at 0.05 to 1 uM incubated for 48 hrs by Western blot analysis; assay type: cell-based; in short: as §3
[13] = target: T2, Oxysterol-binding protein 1 (Homo sapiens); experiment: Inhibition of human OSBP in human hTERT-RPE1 cells assessed as increase in OSBP recruitment at TGN and measured after 10 mins by confocal microscopy; assay type: cell-based
U-87 MG [14] = experiment: Induction of autophagy in human U-87 MG cells assessed as decrease in P62 expression at 0.05 to 1 uM incubated for 48 hrs by Western blot analysis; assay type: functional, cell-based; settings: U-87MG ATCC; in short: as §3
[15] = target: T2, Oxysterol-binding protein 1 (Homo sapiens); experiment: Inhibition of human OSBP in human hTERT-RPE1 cells assessed as increase in OSBP recruitment at TGN and measured after 4 hrs by confocal microscopy; assay type: cell-based
[16] = Drug uptake in human hTERT-RPE1 cells assessed as drug co-localization with OSBP perinuclear region of cell incubated for 30 mins by immunofluorescence analysis; assay type: ADME, cell-based; settings: tert-rpe1, 0.5 h
In short: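 hTERT-RPE-1 cells incubated 30 min with compound, then fixed (4% paraformaldehyde, 0.1% glutaraldehyde, 10 min), quenched with 50 mM NH₄Cl and permeabilized in saponin 0.05%/BSA 0.2%. Immunolabeled for OSBP and TGN-46. Compound imaged directly by UV-adapted widefield fluorescence (excitation 330, emission 410 nm).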

Compound | IC50 (U-87 MG [1]) [µM] | IC50 (A549) [µM] | Ki [2] [µM] | further results
COc1cc(/C=C/c2cc(O)c3c(c2)OC(C)(C)CC3)cc2c1O[C@]1(C)CC[C@@H](O)C(C)(C)[C@H]1C2 | 0.478 | 2.53 | 0.064 | 
COc1cc(/C=C/c2cc(O)c3c(c2)OC(C)(C)CC3)cc2c1O[C@]1(C)C[C@@H](O)[C@@H](OC=O)C(C)(C)[C@H]1C2 | 0.5 | 2.15 | 0.829 | 
C=CCc1c(/C=C/c2cc(O)c(CC=C(C)C)c(O)c2)cc2c(c1O)O[C@]1(C)CC[C@@H](O)C(C)(C)[C@H]1C2 | 0.457 | 2.85 | 0.119 | 
COc1cc(CCc2cc(O)c3c(c2)OC(C)(C)CC3)cc2c1O[C@]1(C)CC[C@@H](OC=O)C(C)(C)[C@H]1C2 | 1.49 | > 10 | 3.7 | 
COc1cc(/C=C/c2cc(O)c(CC=C(C)C)c(O)c2)cc2c1O[C@@]1(C)[C@H](C2)C(C)(C)[C@H](O)C[C@@H]1O | 0.51 | 1.11 | 0.254 | 
CC(C)=CCc1c(O)cc(/C=C/c2cc(O)c3c(c2)C[C@@H]2C(C)(C)[C@H](O)[C@H](O)C[C@@]2(C)O3)cc1O [VEDELIANIN] | 0.015 | 0.966 | < 0.001 | 
COc1cc(/C=C/c2cc(O)c(CC=C(C)C)c(O)c2)cc2c1O[C@]1(C)CC[C@@H](O)C(C)(C)[C@H]1C2 [SCHWEINFURTHIN F] | 0.098 | 0.605 | 0.006 | 
COc1cc(/C=C/c2cc(O)c3c(c2)OC(C)(C)C(O)C3)cc2c1O[C@]1(C)C[C@@H](O)[C@@H](O)C(C)(C)[C@H]1C2 (some centres undefined) [SCHWEINFURTHIN H] | 0.656 | 1.79 | 0.401 | 
CC(C)=CCc1c(O)cc(/C=C/c2cc3c(c4c2C=CCO4)O[C@]2(C)CC[C@@H](O)C(C)(C)[C@H]2C3)cc1O | 0.481 | > 10 | 0.037 | 
COc1cc(/C=C/c2cc(O)c(CC=C(C)C)c(O)c2)cc2c1O[C@]1(C)C[C@@H](O)[C@@H](O)C(C)(C)[C@H]1C2 [SCHWEINFURTHIN E] | 0.022 | 0.397 | < 0.001 | 
CC(C)=CCC/C(C)=C/Cc1cc(/C=C/c2cc(O)c(CC=C(C)C)c(O)c2)cc(O)c1O [MAPPAIN] | 7 | > 10 | 3 | 
COc1cc(CCc2cc(O)c3c(c2)OC(C)(C)CC3)cc2c1O[C@]1(C)CC[C@@H](O)C(C)(C)[C@H]1C2 | 3.85 | > 10 | 0.046 | 

The next lines start with results.

IC50 (U-87 MG [1]) [µM] | IC50 (A549) [µM] | Ki [2] [µM] | Compound | further results
0.286 | 3.9 | 0.043 | C#CCOc1cc(/C=C/c2cc(O)c(CC=C(C)C)c(O)c2)cc2c1O[C@]1(C)CC[C@@H](O)C(C)(C)[C@H]1C2 | 
0.0094 | 0.647 | < 0.001 | CC1(C)CCc2c(O)cc(/C=C/c3cc(O)c4c(c3)C[C@@H]3C(C)(C)[C@H](O)CC[C@@]3(C)O4)cc2O1 | microsomal CLint at 2.5 µM [3]: 32 µL/min/mg; remaining at 0.75 h, 2.5 µM [4]: 100%; remaining at 2 h, 5 µM [5]: 100%; remaining at 0.75 h, 2.5 µM [6]: 48.6%
0.336 | 1.09 | 0.016 | COc1cc(/C=C/c2cc(O)c3c(c2)OC(C)(C)CC3)cc2c1O[C@]1(C)C[C@@H](O)[C@@H](O)C(C)(C)[C@H]1C2 | 
0.38 | 2.42 | 0.523 | COc1cc(/C=C/c2cc(O)c3c(c2)OC(C)(C)CC3)cc2c1O[C@]1(C)CC[C@@H](OC=O)C(C)(C)[C@H]1C2 | 
0.067 | 3.04 | 3.22 | CC1(C)CCc2c(O)cc(CCc3cc(O)c4c(c3)C[C@@H]3C(C)(C)[C@H](OC=O)CC[C@@]3(C)O4)cc2O1 | 
0.008 | 0.359 | < 0.001 | CC(C)=CCc1c(O)cc(/C=C/c2cc(O)c3c(c2)C[C@@H]2C(C)(C)[C@H](O)CC[C@@]2(C)O3)cc1O [SCHWEINFURTHIN G] | microsomal CLint at 2.5 µM [3]: 90 µL/min/mg; inhibition [7]: Active; Activity (U-87 MG [8]): Dose-Dependent Effect; remaining at 0.75 h, 2.5 µM [4]: 100%; T1/2 [9]: 10 min; inhibition (mTORC2 (Homo sapiens)): Dose-Dependent Effect; Activity (U-87 MG [10]): Dose-Dependent Effect; inhibition (mTORC1 (Homo sapiens) [11]): Dose-Dependent Effect; inhibition (mTORC1 (Homo sapiens) [12]): Dose-Dependent Effect; remaining at 2 h, 5 µM [5]: 100%; remaining at 0.75 h, 2.5 µM [6]: 23%; inhibition [13]: Active; Activity (U-87 MG [14]): Dose-Dependent Effect; inhibition [15]: inactive; Drug uptake [16]: Active
0.077 | 3.91 | < 0.001 | CC1(C)CCc2c(O)cc(CCc3cc(O)c4c(c3)C[C@@H]3C(C)(C)[C@H](O)CC[C@@]3(C)O4)cc2O1 | 
0.42 | 5 | 0.031 | C=CCOc1cc(/C=C/c2cc(O)c(CC=C(C)C)c(O)c2)cc2c1O[C@]1(C)CC[C@@H](O)C(C)(C)[C@H]1C2 | 
